# Screening results: PubChem, The Scripps Research Institute Molecular Screening Center
# PRMT1 inh: PRMT1 methyltransferase inhibitors, primary screen, biochemical, fluorescence polarization; Protein arginine N-methyltransferase 1 (Homo sapiens), Q99873; recombinant PRMT1, activity-based probe fluorescence polarization; inhibition, % at 2.79 µM; hit rate 1.3% among 370,000; AID 652257, 2013;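 active = inhibition above about 21% made by adding two undisclosed values, limit read from the data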
# TCR-CD3 inh: inhibitors of human TCR-CD3 interaction, primary screen, biochemical, fluorescence, TAMRA-labeled TCR probe | T-cell receptor (TCR) | inhibition, % at 9.4 µM | hit rate 0.37% among 360,000 | AID 651800, 2012; in the data active = inhibition above about 19%;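 note: recombinant mutant TCR 2C K166C tagged with TAMRA read by polarization; 0% = receptor in buffer alone and 100% = receptor with positive control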
# SIAE primary: human SIAE inhibitors, primary screen, biochemical, fluorescence polarization, FP-Rh probe, 1536-well HTS | Sialate O-acetylesterase (Homo sapiens), Q9HAT2 | SIAE FP-Rh probe binding | inhibition, % at 9.66 µM | hit rate 0.69% among 370,000 | AID 1053197, 2014;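 active = inhibition above a cutoff: mean of compounds within the control limits plus 3 SD of those, cut at about 17% in these data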;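 note: 0% = plate median of compound wells and 100% = probe without SIAE protein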
# mABHD4 FP: ABHD4 inhibitors, primary screen, biochemical, fluorescence polarization, mouse; purified mABHD4, FP-Rh probe fluorescence polarization; (Lyso)-N-acylphosphatidylethanolamine lipase (Mus musculus), Q8VD66; AID 720543, 2013; hit rate 0.54% among 370,000; inhibition, % at 8.92 µM;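 active = inhibition exceeding the mean over every tested compound plus 3 SD, cut at about 30% in these data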;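 note: 0% = plate median of compound wells and 100% = S159A mutant with DMSO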
#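 Doses – 8.92 µM, single dose · Material – wild-type mouse ABHD4 protein · Replication – single well per compound (singlicate) · Measure – percent inhibition of probe binding, normalized to plate controls · Schedule – 45 min compound pre-incubation plus 60 min probe step, 25 °C · Detection – fluorescence polarization with parallel and perpendicular emission, 525/598 nm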
# HTRA1 inhibitor: HTRA1 serine protease inhibitors, primary screen, biochemical, fluorescence polarization, HTS; hit rate 0.5% among 340,000; inhibition, % at 5.96 µM; recombinant HTRA1, FP-rhodamine activity-based probe; AID 504803, 2011; in the data active = inhibition above about 36%;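 note: 0% = enzyme with DMSO and 100% = wells lacking enzyme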
# Target sequence (Q92743 whole entry, looked up): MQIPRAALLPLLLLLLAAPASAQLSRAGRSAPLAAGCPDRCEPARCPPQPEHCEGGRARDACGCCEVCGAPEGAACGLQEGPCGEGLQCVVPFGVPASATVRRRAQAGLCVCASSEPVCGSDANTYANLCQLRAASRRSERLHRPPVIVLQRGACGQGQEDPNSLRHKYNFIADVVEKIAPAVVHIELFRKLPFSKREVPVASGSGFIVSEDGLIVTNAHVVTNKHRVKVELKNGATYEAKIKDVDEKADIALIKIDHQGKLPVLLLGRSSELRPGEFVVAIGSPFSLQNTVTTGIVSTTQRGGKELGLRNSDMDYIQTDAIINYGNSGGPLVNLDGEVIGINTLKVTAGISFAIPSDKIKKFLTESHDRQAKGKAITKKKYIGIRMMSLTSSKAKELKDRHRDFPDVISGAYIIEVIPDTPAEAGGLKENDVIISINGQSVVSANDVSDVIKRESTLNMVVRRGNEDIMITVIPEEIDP
# mABHD4 conf: ABHD4 inhibitors, retest, confirmation, biochemical, fluorescence polarization, mouse | hit rate 55% among 1,800 | purified mABHD4, FP-Rh probe fluorescence polarization | shares compounds with mABHD4 FP | inhibition, % at 8.92 µM;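 active = mean inhibition across replicates above the hit cutoff set in the primary screen, cut at about 30% in these data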;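 note: 0% = wild-type ABHD4 with DMSO and 100% = catalytically dead S159A mutant with DMSO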
# SIAE confirm: human SIAE inhibitors, retest, confirmation, biochemical, fluorescence polarization, FP-Rh probe, triplicate; hit rate 13% among 2,300; AID 1117263, 2014; SIAE FP-Rh activity-based probe; inhibition, % at 9.66 µM; shares compounds with SIAE primary;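 active = mean inhibition of the replicates above the hit cutoff set in the primary screen, cut at about 17% in these data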;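 note: 0% = SIAE with DMSO and probe and 100% = probe without SIAE; inhibitors lower polarization as more probe stays unbound to SIAE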
# Numbers without * were called inactive; . = no result given. This is a sample that favours compounds with a hit; in the whole collection about 2.5% have one here.
SMILES,PRMT1 inh,TCR-CD3 inh,SIAE primary,mABHD4 FP,HTRA1 inhibitor,mABHD4 conf,SIAE confirm
O=C(NNc1c2ccccc2nc2ccccc12)c1ccc(O)cc1O,4,-6,28*,35*,26,62*,10
O=C(NCc1ccccc1)[C@@H]1CCCN1C(=O)[C@H]1CCCN1C(=O)c1cccc2ccccc12,4,9,5,-1,.,.,.
O=C(O)CCc1nn2c3ccccc3n(CC(=O)O)c2nc1=O,0,2,30*,-2,1,.,-2
O=C(O)Cn1c(CCS(=O)(=O)c2ccc(Br)cc2)nc2ccccc21,4,-4,29*,3,-2,.,4
COC(=O)[C@]12C[C@H](CC(=O)NCCc3ccccc3OC)C(=O)N(Cc3ccc4c(c3)OCO4)C1=C[C@H](C(C)C)O[C@@H]2C1CC1,2,.,3,-8,.,.,.
C(=C\c1ccccc1)/C=N/Nc1nc2ccccc2[nH]1,-1,-1,22*,32*,32,33*,18*
COc1cc2cc(C)nc(Cc3cccc4ccccc34)c2cc1OC,0,2,0,33*,-18,41*,.
CCOc1ccc2[nH]c3c(NCCc4ccc(OC)c(OC)c4)ncnc3c2c1,6,-10,19*,15,11,.,14
Oc1cccc2c(NC(=S)Nc3ccc(SC(F)F)cc3)cccc12,17,-5,19*,40*,23,-2,2
Cc1cc(NCc2ccccn2)n2ncc(-c3ccc(Cl)cc3)c2n1,-2,-1,7,48*,.,64*,.
COc1ccc(Br)cc1/C=N/N1C(=O)CSC1=S,15,0,-3,3,-11,.,.
Cc1ccc2c(c1)N(CCCC(=O)NCc1cccs1)C(=O)CO2,-1,.,3,6,.,.,.
COc1ccc(NC(=S)NNc2ccc([N+](=O)[O-])cc2S(=O)(=O)Nc2ccc(C)cc2C)cc1,24*,-4,47*,39*,5,38*,-5
CN(C)c1ccc(NC(=S)Nc2ccc3c(c2)c(=O)n(C)n3-c2ccc(C(C)(C)C)cc2)cc1,8,-8,20*,31*,.,45*,8
CN1C(C(=O)Nc2cccc(O)c2)=CC(c2ccco2)=NS1(=O)=O,3,-4,-2,3,-1,.,.
O=C(NN=Cc1ccc(N2CCOCC2)s1)c1ccc([N+](=O)[O-])cc1,2,2,24*,13,25,.,1
Nc1c(C(=O)N2CCOCC2)cnn1Cc1ccccc1,1,.,3,0,.,.,.
CCCc1cc(=O)[nH]c(SCC(=O)Nc2sccc2C#N)n1,2,-7,17*,13,-3,.,3
Cc1n[nH]c(=S)n(/N=C/c2cccs2)c1=O,-4,-4,19*,1,2,.,-2
COc1ccc(N2CCN(c3ccc(NC(=O)/C=C\C(=O)O)cc3)CC2)cc1,7,11,18*,36*,32,-7,4
Cc1cc(Oc2cccnc2)ccc1NC(=O)Cc1cn(C)c2ccccc12,2,-5,7,5,.,.,.
[O-][n+]1c2c(c3c4non(O)c4ccc31)CCCC2,1,8,31*,35*,20,27,28*
O=[N+]([O-])c1cccc(/C=N/Nc2nc(NCc3ccccc3)nc(N3CCOCC3)n2)c1,-1,12,2,47*,1,-10,.
O=C(O)CC(SCC(=O)Nc1ccccc1)C(=O)O (centres undefined),-3,0,3,-5,13,.,.
O=C(NCCc1c[nH]c2ccccc12)OCc1cn(Cc2c(F)cccc2F)nn1,-7,.,14,-5,.,.,.
SMILES,PRMT1 inh,TCR-CD3 inh,SIAE primary,mABHD4 FP,HTRA1 inhibitor,mABHD4 conf,SIAE confirm
CCOc1ccccc1/C=N/NC(=O)c1c(C)nc2ccc(Br)cn12,0,2,-2,20,-2,.,.
Cc1ccc(O)c(N=Cc2sc3ccccc3c2Cl)c1,1,13,9,25,25,.,.
O=c1c2ccccc2nc(-c2ccco2)n1/N=C/c1ccccc1O,3,2,-6,16,-2,.,.
CC(C)C1N=C(NC(=O)OCc2ccccc2)NC1=O (centres undefined) (tested in a mixture with another compound),8,.,0,-7,.,.,.
CCCCCCCCCCOC(=O)Cn1c(COc2ccc(Cl)cc2)[n+](C)c2ccccc21,5,1,1,35*,34,55*,.
Cc1ccc(/C=C/C(=O)NCc2cccs2)cc1,-4,7,-10,-10,-2,.,.
CC1=C(C#N)C(=O)NC(=O)/C1=C\c1ccc(-c2ccc(C)cc2[N+](=O)[O-])o1,10,-10,-39,32*,18,33*,.
CN1C(=O)c2cccc3c(S(N)(=O)=O)ccc1c23,1,-3,-3,-3,-1,.,.
CCCCCCCCNC(=O)C1CSCCS(=O)(=O)N1Cc1ccccc1 (centres undefined),-2,.,-5,-8,.,.,.
COc1cccc(/C=N/NC(=O)c2cc3c(OC)ccc(OC)c3[nH]2)c1O,2,12,34*,37*,25,62*,9
CN(C)c1ccc(NC(=O)Nc2ccc3c(c2)c(=O)n(C)n3Cc2ccc(Cl)cc2)cc1,15,-2,27*,43*,.,26,15
CCC(c1nnnn1Cc1ccco1)N(Cc1ccccc1OC)Cc1cc2cc(C)ccc2[nH]c1=O (centres undefined),15,-2,13,0,-41,.,.
CCOC(=O)c1ccc(N/C=C\C(=O)c2cccc(OC)c2)cc1,0,8,11,4,-5,.,.
C[C@H](O)[C@@H]1CN2CCc3ccc(N4CCOCC4)cc3[C@@H]2C[C@@H]1N(C)C(=S)NCCc1ccccc1,4,.,3,6,.,.,.
CN(C(=S)NC(=O)C12CC3CC(CC(C3)C1)C2)c1ccc(O)cc1,26*,17,18*,41*,11,15,1
COc1ccc(CNc2ncnc3c2[nH]c2cc(OC)c(OC)cc23)cc1,-1,0,37*,32*,14,70*,24*
CN(C)c1ccc(/C=N/N2C(=S)SC(C)(C)C2N(O)C(=O)Nc2ccc([N+](=O)[O-])cc2)cc1 (centres undefined),1,0,21*,4,-12,.,14
Cc1ccccc1CN1CCCCC(NC(=O)c2ccccc2C(F)(F)F)C1=O (centres undefined),0,.,1,4,.,.,.
